Results published in ChEMBL document CHEMBL1130095, “Synthesis of analogs of 2-methoxyestradiol with enhanced inhibitory effects on tubulin polymerization and cancer cell growth” (J Med Chem, 1997).

Columns and labels:
SF-539 = experiment: The In vitro cytotoxicity corresponding to 50% growth inhibition against […] (central nervous system) cell line.; assay type: functional; conditions: Homo sapiens
Tubulin [1] = molecular target: T1, Tubulin (Bos taurus, UniProt Q6B856+Q862L2+Q862F3); experiment: Evaluated for inhibition of tubulin polymerization.; assay type: functional
In short: (§1)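 Electrophoretically homogeneous bovine brain tubulin at 1.2 mg/mL (12 µM), preincubated at 26 °C with varying compound concentrations, then chilled on ice before GTP was added. Assembly was followed at 26 °C by turbidity at 350 nm, and the extent was read at 20 min. IC50 was derived graphically from at least two independent assays.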

HOP-62 [2] = experiment: In vitro cytotoxicity value corresponding to 50% growth inhibition against HOP-62(non small cell lung) cell line.; assay type: functional; conditions: Homo sapiens
HCT-116 [3] = experiment: In vitro cytotoxicity value corresponding to 50% growth inhibition against HCT116 (colon) cell line.; assay type: functional; conditions: Homo sapiens
DU-145 = experiment: The In vitro cytotoxicity value corresponding to 50% growth inhibition against DU-145 (prostate) cell line.; assay type: functional; conditions: Homo sapiens
UACC-62 = experiment: In vitro cytotoxicity value corresponding to 50% growth inhibition against UACC-62(melanoma) cell line.; assay type: functional; conditions: Homo sapiens
[4] = system: Panel (Carcinoma cell lines); experiment: Mean graph midpoint for growth inhibition of all human cancer cell lines; assay type: functional
MDA-MB-435 = experiment: In vitro cytotoxicity value corresponding to 50% growth inhibition against MDA-MB-435 (breast) cell line.; assay type: functional; conditions: Homo sapiens
OVCAR-3 = experiment: In vitro cytotoxicity value corresponding to 50% growth inhibition against OVCAR-3 (ovarian) cell line.; assay type: functional; conditions: Homo sapiens
SN12C = experiment: In vitro cytotoxicity value corresponding to 50% growth inhibition against SN12C (renal) cell line.; assay type: functional; conditions: Homo sapiens
HCT-116 [5] = experiment: The In vitro cytotoxicity value is the concentration of the compound corresponding to 50% growth inhibition againstHCT-116 (colon) cell line.; assay type: functional; conditions: Homo sapiens
[6] = molecular target: Tubulin beta chain (Bos taurus) (UniProt Q6B856); experiment: Evaluated for % inhibition of colchicine binding to tubulin.; set-up: concentration or dose not given beside the values; conditions: concentration not given here
Sequence of Tubulin beta chain (Bos taurus) (Q6B856 whole entry): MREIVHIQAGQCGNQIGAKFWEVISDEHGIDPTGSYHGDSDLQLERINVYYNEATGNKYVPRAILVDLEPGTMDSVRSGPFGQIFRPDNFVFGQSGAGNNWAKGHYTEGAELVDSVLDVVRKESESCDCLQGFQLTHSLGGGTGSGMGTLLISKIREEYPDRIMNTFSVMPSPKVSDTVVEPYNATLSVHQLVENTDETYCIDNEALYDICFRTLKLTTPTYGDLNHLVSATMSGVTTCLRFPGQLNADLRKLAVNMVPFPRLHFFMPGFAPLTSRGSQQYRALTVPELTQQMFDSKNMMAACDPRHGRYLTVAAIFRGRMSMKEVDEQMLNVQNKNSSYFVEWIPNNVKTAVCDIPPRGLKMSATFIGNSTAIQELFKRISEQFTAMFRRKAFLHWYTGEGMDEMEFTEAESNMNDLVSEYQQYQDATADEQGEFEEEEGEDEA
In short: (§2)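 Mixtures held 1.0 µM bovine brain tubulin (0.1 mg/mL), 5.0 µM [³H]colchicine and 50 µM inhibitor, incubated 10 min at 37 °C. Bound-colchicine inhibition is given as percent, from triplicate samples in each experiment.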

[7] = molecular target: Estrogen receptor (Rattus norvegicus) (UniProt P06211+Q62986); experiment: Relative binding affinity for estrogen receptor using a tritium labeled estrogen as the tracer and immature rat uterine cytosol; assay type: protein assay; conditions: Uterus
In short: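 Competitive radiometric binding with a tritiated estrogen tracer and immature rat uterine cytosol as receptor source, incubated at 0 °C for 18 or 20 h. […] Coefficient of variation between replicate experiments is typically below 30%.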

Tubulin (Bos taurus) = Tubulin (Bos taurus) (UniProt Q6B856+Q862L2+Q862F3); experiment: The compound was evaluated for inhibition of colchicine binding to tubulin.; assay type: protein assay; conditions: concentration not given here; in short: as §2
Tubulin [8] = molecular target: T1, Tubulin; experiment: The compound was evaluated for inhibition of tubulin polymerization, which is purified from bovine brain; assay type: functional; in short: as §1
HOP-62 [9] = experiment: The In vitro cytotoxicity value is the concentration corresponding to 50% growth inhibition against HOP-62 (non small cell lung) cell line.; assay type: functional; conditions: Homo sapiens

| inhibition (Tubulin (Bos taurus)) [%] | IC50 (Tubulin [8]) [nM] | Structure (SMILES) | GI50 (SF-539) [nM] | IC50 (Tubulin [1]) [nM] | GI50 (HOP-62 [2]) [nM] | GI50 (HCT-116 [3]) [nM] | GI50 (DU-145) [nM] | GI50 (UACC-62) [nM] | GI50 [4] [nM] | GI50 (MDA-MB-435) [nM] | GI50 (OVCAR-3) [nM] | GI50 (SN12C) [nM] | GI50 (HCT-116 [5]) [nM] | inhibition [6] [%] | relative binding affinity (RBA) [7] | GI50 (HOP-62 [9]) [nM] |
| --- | --- | --- | --- | --- | --- | --- | --- | --- | --- | --- | --- | --- | --- | --- | --- | --- |
| – | – | CCOc1cc2c(cc1O)CC[C@@H]1[C@@H]2CC[C@]2(C)[C@@H](N)CC[C@@H]12.Cl | 4000 | > 40000 | 11000 | 3200 | 1900 | 3600 | 3300 | 1700 | 1300 | 5200 | – | – | – | – |
| – | – | C[C@]12CC[C@@H]3c4cc(Br)c(O)c(Br)c4CC[C@H]3[C@@H]1CC[C@@H]2O | 21000 | > 40000 | – | – | 40000 | 17000 | 25000 | 27000 | 17000 | 28000 | 20000 | – | – | – |
| – | – | CCOc1cc2c(cc1O)/C(=N\NS(=O)(=O)c1ccc(C)cc1)C[C@@H]1[C@@H]2CC[C@]2(C)[C@@H](O)CC[C@@H]12 | 3500 | > 40000 | 5100 | 6700 | 15000 | – | 6200 | – | 3200 | 12000 | – | – | – | – |
| – | – | CC(=O)Oc1cc2c(cc1OCC(F)(F)F)[C@H]1CC[C@]3(C)[C@@H](OC(C)=O)CC[C@H]3[C@@H]1CC2=O | 23000 | > 40000 | 20000 | 21000 | 20000 | 18000 | 20000 | 18000 | 24000 | 20000 | – | – | – | – |
| – | – | C[C@]12CC[C@@H]3c4cc(OCC(F)(F)F)c(O)cc4CC[C@H]3[C@@H]1CC[C@@H]2O | 1400 | 1500 | 12000 | 3200 | 7000 | 2300 | 2600 | 280 | 460 | 4500 | – | 11 | – | – |
| – | – | CCOc1cc2c(cc1O)/C(=N\N)C[C@@H]1[C@@H]2CC[C@]2(C)[C@@H](O)CC[C@@H]12 | 2800 | 4300 | 1200 | 2100 | 17000 | 880 | 4200 | 6500 | 5400 | 17000 | – | 9.6 | – | – |
| – | – | CCOc1cc2c(cc1O)C(=O)C[C@@H]1[C@@H]2CC[C@]2(C)[C@@H](O)CC[C@@H]12 | 710 | 4100 | 30 | 20 | 170 | 10 | 130 | < 10 | 630 | 180 | – | 19 | – | – |
| 34 | 1400 | CCOc1cc2c(cc1O)/C(=N\OC)C[C@@H]1[C@@H]2CC[C@]2(C)[C@@H](O)CC[C@@H]12 | – | – | 110 | 49 | 330 | 52 | 270 | 29 | 26 | 390 | – | – | < 0.001 | – |
| – | – | COc1cc2c(cc1O)CC[C@@H]1[C@@H]2CC[C@]2(C)[C@@H](O)CC[C@@H]12 [2-METHOXYESTRADIOL] | 320 | 3100 | – | – | 1800 | 360 | 1300 | 80 | 210 | 950 | 470 | 19 | 0.245 | 700 |
| – | – | CC#Cc1cc2c(cc1O)CC[C@@H]1[C@@H]2CC[C@]2(C)[C@@H](O)CC[C@@H]12 | 950 | 4800 | 1700 | 480 | 3600 | 500 | 1700 | 130 | 340 | 6900 | – | 11 | – | – |
| – | – | CCOc1cc2c(cc1O)CC[C@@H]1[C@@H]2CC[C@]2(C)[C@@H](O)CC[C@@H]12 | 14 | 1300 | 18 | 26 | 65 | 16 | 76 | < 10 | 16 | 39 | – | 51 | – | – |
| – | – | CCOc1cc2c(cc1O)CC[C@@H]1[C@@H]2CC[C@]2(C)[C@@H](OS(=O)O[C@H]3CC[C@H]4[C@@H]5CCc6cc(O)c(OCC)cc6[C@H]5CC[C@]34C)CC[C@@H]12 | 570 | 5900 | 830 | 490 | 1100 | 1300 | 1100 | 220 | 270 | 2600 | – | 24 | – | – |
| – | – | CCOc1cc2c(cc1O)C(N)C[C@@H]1[C@@H]2CC[C@]2(C)[C@@H](O)CC[C@@H]12 (stereo partly drawn) | – | > 40000 | 26000 | 40000 | > 100000 | 19000 | 40000 | 16000 | 45000 | 59000 | – | – | – | – |
| – | – | CCOc1cc2c(cc1O)C=CC1C2CC[C@@]2(C)C1CC[C@@H]2O (stereo partly drawn) | 2000 | 4400 | 3900 | 1100 | 2100 | 4800 | 3800 | 340 | 1900 | 4600 | – | 8.6 | – | – |
| 63 | 1100 | CCOc1cc2c(cc1O)/C(=N\O)C[C@@H]1[C@@H]2CC[C@]2(C)[C@@H](O)CC[C@@H]12 | 13 | – | 11 | 11 | 26 | 17 | 79 | 10 | 17 | 21 | – | – | < 0.001 | – |
| – | – | CCOc1cc2c(c(OCC)c1O)CC[C@@H]1[C@@H]2CC[C@]2(C)[C@@H](O)CC[C@@H]12 | – | 8800 | 1300 | 800 | 3300 | – | 2700 | 200 | 90 | 4800 | – | 1.5 | – | – |
| – | – | CCOc1cc2c(cc1O)[C@@H](O)C[C@@H]1[C@@H]2CC[C@]2(C)[C@@H](O)CC[C@@H]12 | – | 2900 | – | 350 | 710 | 280 | 830 | 5400 | 350 | 660 | – | 12 | – | – |
| – | – | Cc1cc2cc3c(cc2o1)CC[C@@H]1[C@@H]3CC[C@]2(C)[C@@H](O)CC[C@@H]12 | 14000 | > 40000 | – | 510 | 17000 | 16000 | 14000 | 23000 | 18000 | 16000 | – | – | – | 19000 |
| – | – | CC(=O)Oc1cc2c(cc1OC(C)=O)[C@H]1CC[C@]3(C)[C@@H](OC(C)=O)CC[C@H]3[C@@H]1CC2 | 3500 | > 40000 | 4800 | 5100 | 3200 | 2500 | 3700 | 320 | 6400 | 5100 | – | – | – | – |

| Structure (SMILES) | inhibition (Tubulin (Bos taurus)) [%] | IC50 (Tubulin [8]) [nM] | GI50 (SF-539) [nM] | IC50 (Tubulin [1]) [nM] | GI50 (HOP-62 [2]) [nM] | GI50 (HCT-116 [3]) [nM] | GI50 (DU-145) [nM] | GI50 (UACC-62) [nM] | GI50 [4] [nM] | GI50 (MDA-MB-435) [nM] | GI50 (OVCAR-3) [nM] | GI50 (SN12C) [nM] | GI50 (HCT-116 [5]) [nM] | inhibition [6] [%] | relative binding affinity (RBA) [7] | GI50 (HOP-62 [9]) [nM] |
| --- | --- | --- | --- | --- | --- | --- | --- | --- | --- | --- | --- | --- | --- | --- | --- | --- |
| C[C@]12CC[C@@H]3c4cc(OCC(F)(F)F)c(O)cc4/C(=N\O)C[C@H]3[C@@H]1CC[C@@H]2O | 28 | 2300 | 21 | – | 17 | 31 | 49 | 15 | 66 | 10 | 16 | 45 | – | – | 0.007 | – |
